Results reported in ChEMBL document CHEMBL1212762, “In vivo activity of ceftobiprole in murine skin infections due to Staphylococcus aureus and Pseudomonas aeruginosa” (Antimicrob Agents Chemother, 2010).

What was measured:
[1] = system: Pseudomonas aeruginosa; test: Antimicrobial activity against Pseudomonas aeruginosa OC 4354 infected in immunocompromized SKH1 mouse assessed as log change in bacterial colony forming unit at 25 mg/kg/day, sc; assay type: functional; conditions: route subcutaneous
How it was run: (§1)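 Female SKH1 hairless mice made neutropenic with ip cyclophosphamide (150 mg/kg 5 days and 100 mg/kg 1 day before infection). 0.2 ml s.c. Cytodex bead (0.1% vol/vol) inoculum in BHI: OC 4351 left flank, OC 4354 right flank. Drug s.c. at 1, 3, 25, 27 h postinfection. Killed at 48 h; skin homogenised in saline, plated on TSA 18 h 37°C; Δlog CFU/g versus inoculum. 5 mice/dose, run twice.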

[2] = system: Pseudomonas aeruginosa; test: Antimicrobial activity against Pseudomonas aeruginosa OC 4354 infected in immunocompromized SKH1 mouse assessed as log change in bacterial colony forming unit at 1.6 mg/kg/day, sc; assay type: functional; conditions: route subcutaneous; how it was run: as §1
[3] = system: Pseudomonas aeruginosa; test: Antimicrobial activity against Pseudomonas aeruginosa OC 4354 infected in immunocompromized SKH1 mouse assessed as log change in bacterial colony forming unit at 100 mg/kg/day, sc; assay type: functional; conditions: route subcutaneous; how it was run: as §1
[4] = system: Pseudomonas aeruginosa; test: Antimicrobial activity against Pseudomonas aeruginosa OC 4354 assessed as inhibition of growth by broth microdilution method; assay type: functional
[5] = system: Pseudomonas aeruginosa; test: Antimicrobial activity against Pseudomonas aeruginosa OC 4351 infected in immunocompromized SKH1 mouse assessed as log change in bacterial colony forming unit at 25 mg/kg/day, sc; assay type: functional; conditions: route subcutaneous; how it was run: as §1
[6] = Tmax in immunocompromized SKH1 mouse plasma at 50 mg/kg, sc; assay type: ADME, organism-based; set-up: dose 50 mg/kg, route subcutaneous
How it was run: (§2)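 Female SKH1 hairless mice, immunocompetent or cyclophosphamide-neutropenic, infected s.c. with MRSA OC 8525 or P. aeruginosa OC 4354 on the Cytodex beads (left flank), sterile beads on the right. Single dose 24 h later: s.c. at the nape, or linezolid 50 mg/kg oral. Plasma and skin (DMSO homogenate) sampled over time, HPLC with diode array.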

[7] = system: Plasma; test: fAUC (0-infinity) in immunocompromized SKH1 mouse plasma at 50 mg/kg, sc; assay type: ADME, organism-based; set-up: dose 50 mg/kg, route subcutaneous; conditions: in vivo; how it was run: as §2
[8] = system: Pseudomonas aeruginosa; test: Antimicrobial activity against Pseudomonas aeruginosa OC 4351 infected in immunocompromized SKH1 mouse assessed as log change in bacterial colony forming unit at 1.6 mg/kg/day, sc; assay type: functional; conditions: route subcutaneous; how it was run: as §1
[9] = system: Pseudomonas aeruginosa; test: Antimicrobial activity against Pseudomonas aeruginosa OC 4351 assessed as inhibition of growth by broth microdilution method; assay type: functional
[10] = system: Pseudomonas aeruginosa; test: Antimicrobial activity against Pseudomonas aeruginosa OC 4351 infected in immunocompromized SKH1 mouse assessed as log change in bacterial colony forming units at 25 mg/kg/day, sc; assay type: functional; conditions: route subcutaneous; how it was run: as §1
[11] = system: Plasma; test: fCmax in immunocompromized SKH1 mouse plasma at 50 mg/kg, sc; assay type: ADME, organism-based; set-up: dose 50 mg/kg, route subcutaneous; conditions: in vivo; how it was run: as §2
[12] = system: Pseudomonas aeruginosa; test: Antimicrobial activity against Pseudomonas aeruginosa OC 4351 infected in immunocompromized SKH1 mouse assessed as log change in bacterial colony forming unit at 100 mg/kg/day, sc; assay type: functional; conditions: route subcutaneous; how it was run: as §1
[13] = system: Pseudomonas aeruginosa; test: Antimicrobial activity against Pseudomonas aeruginosa OC 4354 infected in immunocompromized SKH1 mouse assessed as log change in bacterial colony forming unit at 6.2 mg/kg/day, sc; assay type: functional; conditions: route subcutaneous; how it was run: as §1
[14] = system: Staphylococcus aureus; test: Antimicrobial activity against methicillin-resistant Staphylococcus aureus OC 8525 infected immunocompetent SKH1 mouse assessed as lesion volume at 1.6 mg/kg/day, sc measured after 48 hrs postinfection (reference value: 1535 mm3); conditions: route subcutaneous
[15] = system: Staphylococcus aureus; test: Antimicrobial activity against methicillin-resistant Staphylococcus aureus OC 8525 infected immunocompetent SKH1 mouse assessed as lesion volume at 100 mg/kg/day, sc measured after 48 hrs postinfection (reference value: 1535 mm3); conditions: route subcutaneous
[16] = Ratio of fAUC to MIC in Staphylococcus aureus OC 8525 infected sc dosed SKH1 mouse; assay type: functional
How it was run: (§3)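 Free-drug plasma AUC, converted from μg·min/ml to μg·h/ml, divided by the MIC of the infecting S. aureus strain.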

[17] = system: Plasma; test: fAUC (0-infinity) in immunocompetent SKH1 mouse plasma at 50 mg/kg, po; assay type: ADME, organism-based; set-up: dose 50 mg/kg, route oral; conditions: in vivo; how it was run: as §2
[18] = system: Staphylococcus aureus; test: Antimicrobial activity against methicillin-resistant Staphylococcus aureus OC 8525 infected immunocompetent SKH1 mouse assessed as lesion volume at 6.2 mg/kg/day, sc measured after 48 hrs postinfection (reference value: 1535 mm3); conditions: route subcutaneous
[19] = Half life in immunocompetent SKH1 mouse plasma at 50 mg/kg, po; assay type: ADME, organism-based; set-up: dose 50 mg/kg, route oral; how it was run: as §2
[20] = system: Plasma; test: fCmax in immunocompetent SKH1 mouse plasma at 50 mg/kg, po; assay type: ADME, organism-based; set-up: dose 50 mg/kg, route oral; conditions: in vivo; how it was run: as §2
[21] = Protein binding in mouse plasma; assay type: ADME, cell-free; conditions: read-out: PPB (converted)
[22] = system: Staphylococcus aureus; test: Antimicrobial activity against methicillin-susceptible Staphylococcus aureus Smith OC 4172 infected immunocompetent SKH1 mouse assessed as lesion volume at 1.6 mg/kg/day, sc measured after 48 hrs postinfection (reference value: 1181 mm3); conditions: route subcutaneous
[23] = system: Staphylococcus aureus; test: Antimicrobial activity against methicillin-susceptible Staphylococcus aureus Smith OC 4172 infected immunocompetent SKH1 mouse assessed as lesion volume at 25 mg/kg/day, sc measured after 48 hrs postinfection (reference value: 1181 mm3); conditions: route subcutaneous
[24] = system: Staphylococcus aureus; test: Antimicrobial activity against methicillin-resistant Staphylococcus aureus OC 8525 infected immunocompetent SKH1 mouse assessed as lesion volume at 25 mg/kg/day, sc measured after 48 hrs postinfection (reference value: 1535 mm3); conditions: route subcutaneous
[25] = system: Staphylococcus aureus; test: Antimicrobial activity against methicillin-susceptible Staphylococcus aureus Smith OC 4172 infected immunocompetent SKH1 mouse assessed as lesion volume at 6.2 mg/kg/day, sc measured after 48 hrs postinfection (reference value: 1181 mm3); conditions: route subcutaneous
[26] = Ratio of fAUC to MIC in Staphylococcus aureus OC 4172 infected sc dosed SKH1 mouse; assay type: functional; how it was run: as §3
[27] = Tmax in immunocompetent SKH1 mouse plasma at 50 mg/kg, po; assay type: ADME, organism-based; set-up: dose 50 mg/kg, route oral; how it was run: as §2

CO/N=C(\C(=O)N[C@@H]1C(=O)N2C(C(=O)[O-])=C(C[N+]3(C)CCCC3)CS[C@H]12)c1csc(N)n1
deltalog10CFU [1]: 1.7
deltalog10CFU [2]: 1.7
deltalog10CFU [3]: 1.7
MIC [4]: 32 µg/mL
deltalog10CFU [5]: 2.1
Tmax [6]: 7.5 min
fAUC [7]: 1790 µg·min/mL
deltalog10CFU [8]: 2.1
MIC [9]: 4 µg/mL
deltalog10CFU [10]: 1.8
fCmax [11]: 66 µg/mL
deltalog10CFU [12]: 1
deltalog10CFU [13]: 2.9

CC(=O)NC[C@H]1CN(c2ccc(N3CCOCC3)c(F)c2)C(=O)O1 [LINEZOLID]
Activity [14]: 1644 mm3
Activity [15]: 858 mm3
fAUC/MIC [16]: 449
fAUC [17]: 1795 µg·min/mL
Activity [18]: 1277 mm3
half-life [19]: 102 min
fCmax [20]: 14 µg/mL
fraction unbound [21]: 0.68
Activity [22]: 1407 mm3
Activity [23]: 1018 mm3
Activity [24]: 932 mm3
Activity [25]: 1234 mm3
fAUC/MIC [26]: 898
Tmax [27]: 30 min
